Results from ChEMBL document CHEMBL1800027, “Imidazolopiperazines: hit to lead optimization of new antimalarial agents” (J Med Chem, 2011).

Experiments:
[1] = Clearance in male BALB/c mouse at 5 mg/kg, iv by LC/MS/MS analysis; type: ADME, organism-based; set-up: dose 5 mg/kg, route intravenous; conditions: in vivo
How it was run: (§1)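 Male Balb/c mice, n = 3 per group, dosed iv via lateral tail vein at 5 mg/kg and 2 mL/kg. Vehicle 2.5 mg/mL in 75% PEG300/25% DSW, filtered. Six serial retro-orbital blood samples up to 24 h, heparinized plasma. Plasma extracted with acetonitrile/methanol (3:1) plus internal standard for LC/MS/MS (positive ESI, MRM). Noncompartmental analysis.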

[2] = Volume of distribution in male BALB/c mouse at 5 mg/kg, iv by LC/MS/MS analysis; type: ADME, organism-based; set-up: dose 5 mg/kg, route intravenous; conditions: in vivo; how it was run: as §1
[3] = molecular target: T1, Cytochrome P450 1A2 (Homo sapiens, UniProt P05177); assay: Inhibition of CYP 1A2; type: ADME
T1 sequence (P05177 whole entry): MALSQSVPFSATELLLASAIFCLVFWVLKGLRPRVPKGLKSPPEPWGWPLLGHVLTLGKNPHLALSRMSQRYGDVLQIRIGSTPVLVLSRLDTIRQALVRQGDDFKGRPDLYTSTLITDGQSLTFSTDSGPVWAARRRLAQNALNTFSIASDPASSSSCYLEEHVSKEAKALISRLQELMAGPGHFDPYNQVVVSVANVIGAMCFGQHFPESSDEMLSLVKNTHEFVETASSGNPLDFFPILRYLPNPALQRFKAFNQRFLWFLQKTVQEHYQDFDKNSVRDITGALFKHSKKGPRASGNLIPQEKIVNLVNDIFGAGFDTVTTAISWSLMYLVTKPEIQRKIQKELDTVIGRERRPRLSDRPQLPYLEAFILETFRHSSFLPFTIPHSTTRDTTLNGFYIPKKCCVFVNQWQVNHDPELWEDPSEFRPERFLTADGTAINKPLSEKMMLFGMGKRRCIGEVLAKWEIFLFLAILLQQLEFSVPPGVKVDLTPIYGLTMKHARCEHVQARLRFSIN

[4] = Cytotoxicity against human HuH7 cells; type: cell-based; conditions: Huh-7 cells, read-out: TC50 (the source's name)
[5] = tested on: Plasmodium falciparum; assay: Antimalarial activity against Plasmodium falciparum W2 infected in human erythrocytes assessed as decrease in parasitemia after 72 hrs; type: functional, organism-based; conditions: W2, 72 h
[6] = Half life in male BALB/c mouse at 20 mg/kg, po by LC/MS/MS analysis; type: ADME, organism-based; set-up: dose 20 mg/kg, route oral; conditions: in vivo
How it was run: (§2)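 Male Balb/c mice, n = 3 per group, given 20 mg/kg orally at 8 mL/kg. Vehicle 2.5 mg/mL in 75% PEG300/25% DSW, filtered. Six serial retro-orbital blood samples up to 24 h, heparinized plasma. Plasma extracted with acetonitrile/methanol (3:1) plus internal standard; LC/MS/MS quantitation by positive ESI MRM. Noncompartmental analysis; values normalized to 30 mg/kg. F = (AUCpo·dose iv)/(AUCiv·dose po).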

[7] = in vitro; conditions: human, Caco-2
[8] = Cytotoxicity against human Hep2 cells; type: cell-based; conditions: HEp-2 cells, read-out: TC50 (the source's name)
[9] = molecular target: Cytochrome P450 3A4 (Homo sapiens, UniProt P08684); assay: Inhibition of CYP 3A4; type: ADME
Cytochrome P450 3A4, sequence (P08684 whole entry): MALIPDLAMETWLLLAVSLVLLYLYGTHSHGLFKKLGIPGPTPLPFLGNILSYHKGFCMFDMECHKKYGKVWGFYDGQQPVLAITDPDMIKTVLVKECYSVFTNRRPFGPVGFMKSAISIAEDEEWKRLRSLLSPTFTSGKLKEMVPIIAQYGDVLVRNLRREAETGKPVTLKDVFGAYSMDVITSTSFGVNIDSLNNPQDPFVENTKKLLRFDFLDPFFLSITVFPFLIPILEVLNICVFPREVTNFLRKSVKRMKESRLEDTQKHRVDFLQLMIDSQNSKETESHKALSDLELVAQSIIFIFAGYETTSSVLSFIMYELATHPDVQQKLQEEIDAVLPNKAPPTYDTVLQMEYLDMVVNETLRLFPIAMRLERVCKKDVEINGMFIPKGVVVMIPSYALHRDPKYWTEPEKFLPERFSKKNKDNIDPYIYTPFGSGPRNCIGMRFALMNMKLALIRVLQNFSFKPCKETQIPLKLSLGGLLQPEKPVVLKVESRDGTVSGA

[10] = tested on: Plasmodium berghei; assay: Antimalarial activity against GFP-tagged Plasmodium berghei ANKA infected in NMRI mouse assessed as mouse survival at 30 mg/kg, po QD administered 24 hrs post infection for 3 days measured on day 30 post infection; type: functional
[11] = pampa
[12] = tested on: Plasmodium berghei; assay: Antimalarial activity against GFP-tagged Plasmodium berghei ANKA infected in NMRI mouse assessed as reduction in parasitemia at 30 mg/kg, po QD administered 24 hrs post infection for 3 days measured on day 4 post infection; type: functional; set-up: scale not given: the % may be the effect or the level left
[13] = Oral bioavailability in male BALB/c mouse at 20 mg/kg by LC/MS/MS analysis; type: ADME, organism-based; conditions: in vivo; how it was run: as §2
[14] = Cytotoxicity against mouse BAF3 cells; type: cell-based; conditions: read-out: TC50 (the source's name)
[15] = Half-life in male BALB/c mouse at 5 mg/kg, iv by LC/MS/MS analysis; type: ADME, organism-based; set-up: dose 5 mg/kg, route intravenous; conditions: in vivo; how it was run: as §1
[16] = molecular target: Cytochrome P450 2D6 (Homo sapiens, UniProt P10635); assay: Inhibition of CYP 2D6; type: ADME
Cytochrome P450 2D6, sequence (P10635 whole entry): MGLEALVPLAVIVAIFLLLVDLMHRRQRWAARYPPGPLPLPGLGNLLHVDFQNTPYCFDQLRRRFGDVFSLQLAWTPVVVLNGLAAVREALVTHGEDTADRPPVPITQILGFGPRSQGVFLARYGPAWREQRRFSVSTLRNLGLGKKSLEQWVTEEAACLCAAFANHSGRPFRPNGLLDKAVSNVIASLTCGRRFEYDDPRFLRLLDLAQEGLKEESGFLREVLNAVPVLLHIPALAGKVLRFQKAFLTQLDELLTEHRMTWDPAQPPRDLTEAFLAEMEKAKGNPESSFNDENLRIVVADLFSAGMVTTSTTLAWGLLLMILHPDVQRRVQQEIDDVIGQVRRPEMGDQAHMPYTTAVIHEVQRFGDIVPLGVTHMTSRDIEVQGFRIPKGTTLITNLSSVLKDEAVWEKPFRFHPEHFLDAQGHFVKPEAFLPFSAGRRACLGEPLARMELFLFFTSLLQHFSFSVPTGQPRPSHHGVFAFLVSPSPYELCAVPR

[17] = AUC (0 to infinity) in male BALB/c mouse at 5 mg/kg, iv by LC/MS/MS analysis; type: ADME, organism-based; set-up: time infinity, dose 5 mg/kg, route intravenous; conditions: plasma; how it was run: as §1
[18] = in vitro; conditions: human, Caco-2; remark: listed apart in the source
[19] = tested on: Mus musculus; assay: AUC (0 to infinity) in male BALB/c mouse at 20 mg/kg, po by LC/MS/MS analysis; type: ADME, organism-based, Plasma; set-up: time infinity, dose 20 mg/kg, route oral; conditions: in vivo; how it was run: as §2
[20] = molecular target: Cytochrome P450 2C19 (Homo sapiens, UniProt P33261); assay: Inhibition of CYP 2C19; type: ADME
Cytochrome P450 2C19, sequence (P33261 whole entry): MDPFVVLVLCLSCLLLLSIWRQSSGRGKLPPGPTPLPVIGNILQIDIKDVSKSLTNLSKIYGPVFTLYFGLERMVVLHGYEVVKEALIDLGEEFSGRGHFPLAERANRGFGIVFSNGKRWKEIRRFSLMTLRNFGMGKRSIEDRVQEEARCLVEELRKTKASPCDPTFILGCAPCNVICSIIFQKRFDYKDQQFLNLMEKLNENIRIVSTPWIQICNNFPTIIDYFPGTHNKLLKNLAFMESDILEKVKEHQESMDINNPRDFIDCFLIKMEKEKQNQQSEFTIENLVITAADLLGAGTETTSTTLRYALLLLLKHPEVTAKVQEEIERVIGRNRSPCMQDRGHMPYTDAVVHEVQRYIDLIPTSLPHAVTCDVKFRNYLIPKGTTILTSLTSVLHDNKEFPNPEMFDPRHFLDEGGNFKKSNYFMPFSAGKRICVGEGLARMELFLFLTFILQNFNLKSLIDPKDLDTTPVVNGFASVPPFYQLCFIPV

[21] = tested on: Plasmodium falciparum; assay: Antimalarial activity against Plasmodium falciparum 3D7 infected in human erythrocytes assessed as decrease in parasitemia after 72 hrs; type: functional, organism-based; conditions: 3D7, 72 h
[22] = molecular target: Cytochrome P450 2C9 (Homo sapiens, UniProt P11712); assay: Inhibition of CYP 2C9; type: ADME
Cytochrome P450 2C9, sequence (P11712 whole entry): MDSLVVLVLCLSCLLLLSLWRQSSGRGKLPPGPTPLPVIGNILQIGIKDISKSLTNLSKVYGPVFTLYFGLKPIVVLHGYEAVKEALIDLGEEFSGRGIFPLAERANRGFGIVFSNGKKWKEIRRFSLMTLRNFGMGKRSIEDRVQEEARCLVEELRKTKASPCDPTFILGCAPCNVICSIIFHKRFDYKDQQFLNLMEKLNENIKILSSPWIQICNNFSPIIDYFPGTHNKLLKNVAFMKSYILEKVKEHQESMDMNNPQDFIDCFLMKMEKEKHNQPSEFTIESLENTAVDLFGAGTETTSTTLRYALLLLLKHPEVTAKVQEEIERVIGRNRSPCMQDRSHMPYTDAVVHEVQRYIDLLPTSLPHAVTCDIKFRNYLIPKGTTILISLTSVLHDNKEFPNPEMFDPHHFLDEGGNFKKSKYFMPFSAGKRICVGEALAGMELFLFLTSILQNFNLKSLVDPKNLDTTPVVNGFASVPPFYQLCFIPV

[23] = Cytotoxicity against human 293T cells; type: cell-based; conditions: HEK-293T cells, read-out: TC50 (the source's name)
[24] = tested on: Rattus norvegicus; assay: Toxicity in rat assessed as adverse effect at 500 mg/kg; type: organism-based; set-up: dose 500 mg/kg; conditions: in vivo
[25] = tested on: Mus musculus; assay: Cmax in male BALB/c mouse at 20 mg/kg, po by LC/MS/MS analysis; type: ADME, organism-based; set-up: dose 20 mg/kg, route oral; conditions: in vivo; how it was run: as §2
[26] = tested on: Plasmodium berghei; assay: Antimalarial activity against GFP-tagged Plasmodium berghei ANKA infected in NMRI mouse assessed as mouse survival at 30 mg/kg, po administered as single dose 24 hrs post infection measured 72 hrs post infection
[27] = Cytotoxicity against Cricetulus griseus CHO cells; type: cell-based; conditions: chinese hamster, read-out: TC50 (the source's name)
[28] = Tmax in male BALB/c mouse at 20 mg/kg, po by LC/MS/MS analysis; type: ADME, organism-based; set-up: dose 20 mg/kg, route oral; conditions: in vivo; how it was run: as §2
[29] = Cytotoxicity against human HeLa cells; type: cell-based; conditions: read-out: TC50 (the source's name)
[30] = Selectivity index, ratio TC50 for CHO cells to IC50 for Plasmodium falciparum; type: functional
[31] = Selectivity index, ratio TC50 for human Hep2 cells to IC50 for Plasmodium falciparum; type: functional, HEp-2
[32] = in vitro; conditions: rat, microsomes
[33] = tested on: Plasmodium berghei; assay: Antimalarial activity against GFP-tagged Plasmodium berghei ANKA infected in NMRI mouse assessed as reduction in parasitemia at 30 mg/kg, po administered as single dose 24 hrs post infection measured 72 hrs post infection; type: functional; set-up: scale not given: the % may be the effect or the level left
[34] = tested on: Plasmodium berghei; assay: Antimalarial activity against GFP-tagged Plasmodium berghei ANKA infected in NMRI mouse assessed as mouse survival at 100 mg/kg, po administered as single dose 24 hrs post infection measured on day 30 post infection
[35] = molecular target: Voltage-gated inwardly rectifying potassium channel KCNH2 (Homo sapiens, UniProt Q12809)
Voltage-gated inwardly rectifying potassium channel KCNH2, sequence (Q12809 whole entry): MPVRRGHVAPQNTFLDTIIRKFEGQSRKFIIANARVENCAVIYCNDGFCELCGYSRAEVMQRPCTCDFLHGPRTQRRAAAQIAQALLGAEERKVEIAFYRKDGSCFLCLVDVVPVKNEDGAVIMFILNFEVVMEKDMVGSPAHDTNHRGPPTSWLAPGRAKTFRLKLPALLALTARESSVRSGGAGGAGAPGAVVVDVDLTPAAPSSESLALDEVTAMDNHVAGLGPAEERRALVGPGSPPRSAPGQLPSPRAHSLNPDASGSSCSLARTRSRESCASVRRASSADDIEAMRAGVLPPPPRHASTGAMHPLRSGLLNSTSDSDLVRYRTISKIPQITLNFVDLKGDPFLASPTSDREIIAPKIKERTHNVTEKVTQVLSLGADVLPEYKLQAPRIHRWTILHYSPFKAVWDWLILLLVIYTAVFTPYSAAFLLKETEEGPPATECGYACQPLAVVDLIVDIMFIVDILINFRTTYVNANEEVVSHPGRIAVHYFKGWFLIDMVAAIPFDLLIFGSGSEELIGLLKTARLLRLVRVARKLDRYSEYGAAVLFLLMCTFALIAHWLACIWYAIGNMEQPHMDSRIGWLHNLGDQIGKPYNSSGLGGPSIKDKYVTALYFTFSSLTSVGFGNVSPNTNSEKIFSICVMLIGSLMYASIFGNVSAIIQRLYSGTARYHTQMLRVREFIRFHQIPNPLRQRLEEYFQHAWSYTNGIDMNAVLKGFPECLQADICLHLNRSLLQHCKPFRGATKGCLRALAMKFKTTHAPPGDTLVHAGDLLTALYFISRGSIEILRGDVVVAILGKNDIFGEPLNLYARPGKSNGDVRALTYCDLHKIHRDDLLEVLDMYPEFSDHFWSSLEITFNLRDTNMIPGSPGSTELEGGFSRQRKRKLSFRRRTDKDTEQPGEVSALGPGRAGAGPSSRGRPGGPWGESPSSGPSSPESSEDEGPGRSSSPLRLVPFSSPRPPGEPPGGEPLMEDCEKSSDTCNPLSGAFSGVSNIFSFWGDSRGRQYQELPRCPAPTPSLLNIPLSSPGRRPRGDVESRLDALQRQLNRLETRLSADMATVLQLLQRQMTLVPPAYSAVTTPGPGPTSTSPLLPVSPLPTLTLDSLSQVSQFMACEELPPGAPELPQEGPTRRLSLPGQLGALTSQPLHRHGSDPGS

[36] = Genotoxicity in micronucleus assessed as arrest at cytokinesis stage by micronucleus assay
[37] = in vitro; conditions: mouse, microsomes
[38] = tested on: Salmonella typhimurium; assay: Genotoxicity in Salmonella Typhimurium by Ames test; type: toxicity, organism-based; conditions: salmonella enterica subsp. enterica serovar typhimurium
[39] = Ratio of drug level in blood to plasma of male BALB/c mouse; type: ADME; conditions: blood and plasma
[40] = Ratio of drug level in blood to plasma of female CD1 mouse; type: ADME; conditions: blood and plasma
[41] = Selectivity index, ratio TC50 for human 293T cells to IC50 for Plasmodium falciparum; type: functional
[42] = Selectivity index, ratio TC50 for mouse BAF3 cells to IC50 for Plasmodium falciparum; type: functional
[43] = Selectivity index, ratio TC50 for human HuH7 cells to IC50 for Plasmodium falciparum; type: functional, Huh-7
[44] = Selectivity index, ratio TC50 for human HeLa cells to IC50 for Plasmodium falciparum; type: functional
[45] = in vitro; conditions: human, microsomes
[46] = Aqueous solubility of the compound at pH 6.8; type: physicochemical; conditions: buffer
[47] = Cmax in po dosed mouse; type: ADME, organism-based; set-up: route oral; conditions: in vivo
[48] = in vivo; conditions: female, CD1, mouse, iv, 5 mg/kg
[49] = in vivo; conditions: female, CD1, mouse, iv, 5 mg/kg; remark: listed apart in the source
[50] = in vivo; conditions: female, CD1, mouse, plasma, iv, 5 mg/kg
[51] = tested on: Mus musculus; assay: Oral bioavailability in female CD1 mouse at 30 mg/kg by LC/MS/MS analysis; conditions: mouse, in vivo
[52] = Tmax in female CD1 mouse at 30 mg/kg, po by LC/MS/MS analysis; conditions: in vivo
[53] = in vivo; conditions: female, CD1, mouse, po, 30 mg/kg
[54] = in vivo; conditions: female, CD1, mouse, plasma, po, 30 mg/kg
[55] = Cmax in female CD1 mouse at 30 mg/kg, po by LC/MS/MS analysis; conditions: in vivo
[56] = in vivo; conditions: female, CD1, mouse, iv, 5 mg/kg; remark: listed apart in the source

CC(C)(N)C(=O)N1CCn2c(nc(-c3ccc(F)cc3)c2Nc2ccc(F)cc2)C1
clearance [1]: 60 mL/min/kg
Vd [2]: 23.7 L/kg
IC50 [3]: > 8.9 µM
CC50 [4]: > 12 µM
IC50 [5]: 0.025 µM
half-life [6]: 9 h
Papp A→B [7]: 3.05 ×10⁻⁶ cm/s
CC50 [8]: > 12 µM
IC50 [9]: > 8.9 µM
Survival [10]: 14 days
permeability [11]: 81%
Activity [12]: 99.6%
bioavailability [13]: 87%
CC50 [14]: > 12 µM
half-life [15]: 6.2 h
IC50 [16]: > 8.9 µM
AUC(0-inf) [17]: 3.44 µM·h
Papp B→A [18]: 8.38 ×10⁻⁶ cm/s
AUC [19]: 17.894 µM·h
IC50 [20]: > 8.9 µM
IC50 [21]: 0.02 µM
IC50 [22]: > 8.9 µM
CC50 [23]: > 12 µM
Activity [24]: Non-toxic
Cmax [25]: 1800 nM
Survival [26]: 7.7 days
CC50 [27]: > 12 µM
Tmax [28]: 1.67 h
CC50 [29]: > 12 µM

CC(C)(N)C(=O)N1CCn2c(nc(-c3ccc(F)cc3)c2Nc2ccc(F)c(F)c2)C1
Selectivity Index [30]: >100
clearance [1]: 27.7 mL/min/kg
Vd [2]: 14 L/kg
Selectivity Index [31]: >100
hepatic extraction ratio [32]: 0.12
IC50 [3]: > 8.9 µM
Activity [33]: 99.4%
CC50 [4]: > 12 µM
IC50 [5]: 0.036 µM
Survival [34]: 17 days
half-life [6]: 7.7 h
Papp A→B [7]: 0.14 ×10⁻⁶ cm/s
CC50 [8]: > 12 µM
IC50 [35]: 4.8 µM
IC50 [9]: > 8.9 µM
Survival [10]: 17.7 days
Activity [36]: Non-toxic
hepatic extraction ratio [37]: 0.17
permeability [11]: 86%
Activity [38]: Non-toxic
bioavailability [13]: 76%
CC50 [14]: > 12 µM
blood plasma ratio [39]: > 1
half-life [15]: 7.7 h
blood plasma ratio [40]: > 1
IC50 [16]: > 8.9 µM
AUC(0-inf) [17]: 7 µM·h
Papp B→A [18]: 1.03 ×10⁻⁶ cm/s
AUC [19]: 31.758 µM·h
Selectivity Index [41]: >100
IC50 [20]: > 8.9 µM
IC50 [21]: 0.044 µM
IC50 [22]: > 8.9 µM
CC50 [23]: > 12 µM
Cmax [25]: 1940 nM
Selectivity Index [42]: >100
Selectivity Index [43]: >100
Survival [26]: 7.7 days
CC50 [27]: > 12 µM
Tmax [28]: 1.67 h
CC50 [29]: > 12 µM
Selectivity Index [44]: >100
hepatic extraction ratio [45]: 0.39

NCC(=O)N1CCn2c(nc(-c3ccccc3)c2Nc2ccc3c(c2)OCO3)C1
IC50 [3]: > 10 µM
CC50 [4]: > 10 µM
solubility [46]: > 175 µM
IC50 [5]: 0.097 µM
Cmax [47]: 320 nM
IC50 [35]: 19 µM
IC50 [9]: > 10 µM
IC50 [16]: > 10 µM
IC50 [20]: > 10 µM
IC50 [21]: 0.063 µM
IC50 [22]: > 10 µM
Selectivity Index [43]: >20
Selectivity Index [44]: >20

CC(C)(N)C(=O)N1CCn2c(nc(-c3ccc(F)cc3)c2Nc2ccc(Cl)cc2)C1
hepatic extraction ratio [32]: 0.43
Activity [33]: 98%
Vd [48]: 40.5 L/kg
IC50 [5]: 0.024 µM
Survival [34]: 13 days
Papp A→B [7]: 1.46 ×10⁻⁶ cm/s
IC50 [35]: 2.3 µM
hepatic extraction ratio [37]: 0.17
permeability [11]: 89%
Activity [12]: 99.5%
clearance [49]: 65.2 mL/min/kg
AUC(0-inf) [50]: 2.98 µM·h
F [51]: 158%
Tmax [52]: 1 h
half-life [53]: 37.6 h
Papp B→A [18]: 1.86 ×10⁻⁶ cm/s
IC50 [21]: 0.03 µM
AUC(0-inf) [54]: 28.3 µM·h
Survival [26]: 6 days
Cmax [55]: 749 nM
half-life [56]: 8.7 h
hepatic extraction ratio [45]: 0.54
